Bioassay records: PubChem, several laboratories
AI-2 QS mod: modulators of Vibrio harveyi AI-2 quorum sensing system. Vibrio harveyi JMH597 AI-2 luminescence/OD600 ratio, 9 h; hits give low values; strain lacks LuxN and CqsS sensors; 0 = neutral-control median. activity change, % at 7.5 µM. hit rate 0.4% among 300,000; in the data active means activity change below about -75%, passing the limit was not always enough; inconclusive means no clear call, values can overlap the other calls;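 further: luminescence divided by OD600 gain over 9 h not by final OD600 alone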
LANA-H2A inh: blocks KSHV LANA binding to histone H2A/H2B; inhibition, % (no concentration beside the values); Q9QR71; hit rate 0.6% among 320,000; cell-free LANA-H2A/H2B peptide, fluorescence polarization; in the data active means inhibition mostly above about 10%, no sharp cut-off; inactive means mostly below about 6.7%
ATG4B inh: ATG4B (human) cysteine protease inhibition; ATG4B cleavage of LC3-PLA2, NBD-HPC fluorescence, 1 h; hit rate 0.51% among 340,000; AID 504462; inhibition, % at 8.33 µM; in the data active means inhibition above about 40%
HKDC1 inhibitor: blocks human hexokinase HKDC1 activity; Q2TB90; recombinant HKDC1, G6PDH/diaphorase resazurin coupled fluorescence; hit rate 0.16% among 340,000; AID 493160; inhibition, % at 20 µM;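 active means inhibition above about 35% when tested at 20 µM, limit read from the data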;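 further: plate controls were DMSO wells with enzyme for no effect and DMSO wells lacking enzyme for full effect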
Target sequence (Q2TB90 whole entry, looked up): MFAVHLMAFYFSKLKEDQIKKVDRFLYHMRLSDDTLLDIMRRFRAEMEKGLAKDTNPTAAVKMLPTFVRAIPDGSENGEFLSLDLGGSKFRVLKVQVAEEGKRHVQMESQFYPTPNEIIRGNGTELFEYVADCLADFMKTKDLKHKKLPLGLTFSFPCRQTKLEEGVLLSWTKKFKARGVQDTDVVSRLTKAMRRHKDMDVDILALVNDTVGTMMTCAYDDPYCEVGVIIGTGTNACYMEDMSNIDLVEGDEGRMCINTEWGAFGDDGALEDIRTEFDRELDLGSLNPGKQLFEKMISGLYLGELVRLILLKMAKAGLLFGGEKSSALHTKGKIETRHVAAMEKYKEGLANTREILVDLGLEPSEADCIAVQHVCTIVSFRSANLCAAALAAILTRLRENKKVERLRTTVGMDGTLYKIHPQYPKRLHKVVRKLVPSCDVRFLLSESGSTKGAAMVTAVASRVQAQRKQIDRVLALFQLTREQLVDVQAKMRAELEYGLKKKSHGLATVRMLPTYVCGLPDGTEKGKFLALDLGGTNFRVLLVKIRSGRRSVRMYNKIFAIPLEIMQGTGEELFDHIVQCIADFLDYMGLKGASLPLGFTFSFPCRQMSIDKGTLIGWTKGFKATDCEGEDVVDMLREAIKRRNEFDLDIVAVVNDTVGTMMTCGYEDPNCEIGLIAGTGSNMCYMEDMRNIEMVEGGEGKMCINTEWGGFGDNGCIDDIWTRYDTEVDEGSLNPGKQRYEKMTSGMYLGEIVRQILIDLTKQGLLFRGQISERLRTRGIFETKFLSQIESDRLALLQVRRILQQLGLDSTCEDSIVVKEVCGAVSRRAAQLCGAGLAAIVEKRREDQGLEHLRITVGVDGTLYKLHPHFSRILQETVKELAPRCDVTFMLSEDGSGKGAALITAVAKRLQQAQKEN
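Test system: Recombinant HKDC1 (HK5) hexokinase enzyme, produced in-house | Input: HKDC1 at 5 µg/mL | Buffer or medium: Tris pH 8.0 buffer with MgCl2, Tween-20, BSA, BME | Schedule: 90 min reaction incubation at room temperature, dark | Technique: Resazurin-to-resorufin fluorescence via G6PDH and diaphorase coupling, 525/613 nm | Controls: DMSO wells with and without enzyme mix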
HDAC3 inhib: human HDAC3 inhibition | hit rate 0.15% among 320,000 | recombinant HDAC3, fluorogenic peptide/trypsin coupled, fluorescence | O15379 | inhibition, % at 8.3 µM; in the data active means inhibition above about 26%, passing the limit was not always enough; inconclusive means no clear call, values can overlap the other calls
A1 inh: inhibitors of the anti-apoptotic protein A1, read as caspase activation. hit rate 0.066% among 330,000. MEF A1-2A-BIM cells, Caspase-Glo 3/7 luminescence, 3 h; percent of clofoctol response, vehicle zero. caspase activation, % (no concentration beside the values);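 active means over half of replicate activation scores above 10%, or exactly half above 10 with the replicate mean above 10; inconclusive means replicate mean below 10 yet half the replicates above 10; inactive means over half of replicates below 10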
JMH597 growth: retest: blocks Vibrio harveyi JMH597 growth; shares compounds with AI-2 QS mod; OD600 absorbance, 9 h; lacks LuxN and CqsS sensors; growth inhibition, % at 7.5 µM; hit rate 1% among 750; AID 2726;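 active means every replicate shows growth inhibition above 50%; inconclusive means at least half, but not all, replicates pass that cutoff; inactive means fewer than half of replicates pass it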
BB721 lum counter: retest counter-screen: luminescence loss in constitutive-on quorum sensing strain BB721; shares compounds with AI-2 QS mod; Vibrio harveyi BB721 luminescence, 9 h; hit rate 95% among 750; inhibition, % at 7.5 µM;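 active means inhibition above about 80% in every replicate, not just on average, limit read from the data; inconclusive means at least half of replicates past the limit, but not all; inactive means fewer than half of replicates past the limit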
BB721 growth rt: retest Vibrio harveyi BB721 growth inhibition | shares compounds with AI-2 QS mod | OD600 absorbance, 9 h | growth inhibition, % at 7.5 µM | hit rate 3% among 750 | AID 2728;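 active means every replicate shows growth inhibition above 50%; inconclusive means at least half but not all replicates above 50% inhibition; inactive means under half of replicates above 50% inhibition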
JMH597 AI-2 mod: Vibrio harveyi AI-2 signaling luminescence modulation – JMH597 strain, confirmation; inhibition, % at 7.5 µM; shares compounds with AI-2 QS mod; Vibrio harveyi JMH597 AI-2 quorum sensing luminescence, 9 h; luxN and CqsS knockout, AI-2 only; hit rate 97% among 750;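 active means every replicate shows more than 75% inhibition of signal versus neutral control wells; inconclusive means half to three quarters of replicates exceed 75% inhibition; inactive means fewer than half of replicates exceed 75% inhibition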
* marks the source's active call; other numbers are inactive results. In the library only some 1.8% were active in any assay of this set; here they are far more common.

What do the screens show for `Cc1cccc2[nH]c(CN(C)C(=O)CC3C(=O)NCCN3CC(C)(C)C)nc12` (stereo not given)?
AI-2 QS mod: 15; LANA-H2A inh: -11; ATG4B inh: 28; HKDC1 inhibitor: 3; HDAC3 inhib: 3; A1 inh: 1

Results for CCC1(c2ccccc2)NC(=O)N(CC(=O)Nc2cccc(C#N)c2)C1=O (stereo not given) ?
AI-2 QS mod: -94*; LANA-H2A inh: 1; ATG4B inh: -2; HKDC1 inhibitor: -8; HDAC3 inhib: 6; A1 inh: 3; JMH597 growth: 18; BB721 lum counter: 96*; BB721 growth rt: 18; JMH597 AI-2 mod: 97*

How did CN(CCOc1ccc(Cl)cc1)C(=O)c1cccc(S(=O)(=O)N2CCN(Cc3ccccc3)CC2)c1 do in these assays?
ATG4B inh: -5; HKDC1 inhibitor: -1

Results for O=C(CSc1nc(-c2ccccc2)nn1C(=O)c1ccccc1)Nc1cccc([N+](=O)[O-])c1 ?
AI-2 QS mod: 29; LANA-H2A inh: 0; ATG4B inh: -6; HKDC1 inhibitor: 22; HDAC3 inhib: 41*; A1 inh: -1

What do the screens show for `Cc1ncc(CO)c(CNc2ccc(Oc3ccccc3)cc2)c1O`?
AI-2 QS mod: -87*; LANA-H2A inh: 0; ATG4B inh: -6; HKDC1 inhibitor: 4; HDAC3 inhib: -1; A1 inh: -1

What do the screens show for `C=CCNC(=S)NNC(=O)c1ccc(OCC)cc1`?
AI-2 QS mod: 6; LANA-H2A inh: -1; ATG4B inh: 9; HKDC1 inhibitor: 1; HDAC3 inhib: -3; A1 inh: 2

Results for COc1cccc(NC(=O)CN2C(=O)NC(c3ccccc3)(c3ccccc3)C2=O)c1 ?
AI-2 QS mod: -93*; LANA-H2A inh: -1; ATG4B inh: -15; HKDC1 inhibitor: -3; HDAC3 inhib: 5; A1 inh: 0; JMH597 growth: 8; BB721 lum counter: 93*; BB721 growth rt: 10; JMH597 AI-2 mod: 97*

What do the screens show for `O=C(CSc1nnc(-c2ccc(S(=O)(=O)N3CCCC3)cc2)o1)NCc1ccco1`?
AI-2 QS mod: -83*; LANA-H2A inh: 1; ATG4B inh: 0; HKDC1 inhibitor: 6; HDAC3 inhib: -5; A1 inh: 0; JMH597 growth: 23; BB721 lum counter: 84*; BB721 growth rt: 19; JMH597 AI-2 mod: 90*

Results for OCC[C@H]1NCc2cc(CO)cc(-c3ccccc3)c21 ?
ATG4B inh: 25; HKDC1 inhibitor: -4

Results for O=C(Cn1c(=O)oc2cc(S(=O)(=O)NCc3ccccc3)ccc21)NCc1ccco1 ?
AI-2 QS mod: inconclusive; LANA-H2A inh: 1; ATG4B inh: 6; HKDC1 inhibitor: -1; HDAC3 inhib: -4; A1 inh: 1; JMH597 growth: 5; BB721 lum counter: 100*; BB721 growth rt: -47; JMH597 AI-2 mod: 100*

What do the screens show for `Cc1ccc(NC2=C(C(=O)c3ccccc3)N(C)S(=O)(=O)c3ccccc32)cc1`?
AI-2 QS mod: 6; LANA-H2A inh: -1; ATG4B inh: 24; HKDC1 inhibitor: 2; HDAC3 inhib: inconclusive; A1 inh: 1

How did COC(=O)c1ccc(-c2noc(CN3C[C@H]4CC[C@H]3C4)n2)cc1 do in these assays?
AI-2 QS mod: -84*; LANA-H2A inh: 1; ATG4B inh: -4; HKDC1 inhibitor: -11; HDAC3 inhib: -6; A1 inh: 1; JMH597 growth: -9; BB721 lum counter: 94*; BB721 growth rt: 1; JMH597 AI-2 mod: 96*

How did CC1CCCN(C(=O)COC(=O)Cc2ccc(Cl)cc2)C1 (stereo not given) do in these assays?
AI-2 QS mod: 23; LANA-H2A inh: 14; ATG4B inh: -5; HKDC1 inhibitor: -1; HDAC3 inhib: 1; A1 inh: 1

How did O=C(CCc1ccccc1)Nc1ccc(S(=O)(=O)Nc2nccs2)cc1 do in these assays?
AI-2 QS mod: -85*; LANA-H2A inh: 2; ATG4B inh: 4; HKDC1 inhibitor: -3; HDAC3 inhib: 8; A1 inh: 0; JMH597 growth: 18; BB721 lum counter: 89*; BB721 growth rt: 8; JMH597 AI-2 mod: 93*

Results for Clc1cccc(OCc2nnc(-c3ccccc3Br)o2)c1 ?
AI-2 QS mod: -90*; LANA-H2A inh: -3; ATG4B inh: 21; HKDC1 inhibitor: 2; HDAC3 inhib: 2; A1 inh: 0; JMH597 growth: inconclusive; BB721 lum counter: 97*; BB721 growth rt: 82*; JMH597 AI-2 mod: 98*

Results for CN(Cc1ccc(Cl)s1)C(=O)CN1C(=O)N(C)C2(CCCCC2)C1=O ?
ATG4B inh: -2; HKDC1 inhibitor: -4

What do the screens show for `O=C(COc1ccccc1)NCC(=O)Nc1ccc(S(=O)(=O)NCc2ccco2)cc1`?
AI-2 QS mod: 26; LANA-H2A inh: -1; ATG4B inh: -12; HKDC1 inhibitor: -1; HDAC3 inhib: -4; A1 inh: 1

What do the screens show for `CSc1nccc(Oc2cncc(Cl)c2)n1`?
AI-2 QS mod: 12; LANA-H2A inh: 11*; ATG4B inh: -9; HKDC1 inhibitor: 0; HDAC3 inhib: 3; A1 inh: 0

What do the screens show for `CC(C)c1nnc(NC(=O)CCN2C(=O)c3ccccc3C2=O)s1`?
AI-2 QS mod: -83*; LANA-H2A inh: 1; ATG4B inh: -7; HKDC1 inhibitor: -11; HDAC3 inhib: 7; A1 inh: 1; JMH597 growth: -9; BB721 lum counter: 95*; BB721 growth rt: 5; JMH597 AI-2 mod: 96*

Results for Cc1ccc(OCc2cc(C(=O)N3CC4C[C@@H]5CC3C[C@H](C4)C5)no2)cc1C ?
AI-2 QS mod: 26; LANA-H2A inh: 2; ATG4B inh: -3; HKDC1 inhibitor: -4; HDAC3 inhib: 6; A1 inh: -1

Results for O=c1oc2ccccc2cc1NCc1ccccc1O ?
AI-2 QS mod: -94*; LANA-H2A inh: 2; ATG4B inh: 3; HKDC1 inhibitor: 1; HDAC3 inhib: -2; A1 inh: -3; JMH597 growth: 14; BB721 lum counter: 97*; BB721 growth rt: 15; JMH597 AI-2 mod: 98*
